Compound activity from PubChem.
In the library only some 3.5% were active in any assay of this set; here they are far more common.
RGS4 act: RGS4 potentiation or activation. HEK293 M3R/inducible RGS4, carbachol calcium flux Fluo4; hits give low values. B-score at 10 µM. 0.92% of 310,000 active. AID 463111;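 active means B-score of the integrated calcium signal more than 4 SD below the library mean, with starting fluorescence not abnormally high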;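 further: negative B-score means reduced calcium response which marks RGS4 activation or potentiation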
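System: HEK293 FlpIn-TREx cells, stable M3R, doxycycline-inducible RGS4. Timing: overnight RGS4 induction, 30 min dye load 37 °C, 20 min compound RT. Also added: carbachol, ECmax concentration. Measured by: Fluo4 fluorescence kinetic imaging of calcium. Evaluation: integrated calcium ratio converted to B score.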
MrgX1 antag: blocks BAM8-22 activation of human MrgX1 receptor; Q96LB2; MRGX1-HEK293 calcium flux, Fluo-4, BAM8-22 antagonism; hits give low values; B-score at 10 µM; 1.3% of 310,000 active; AID 588676;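 active means calcium-response B-score plate-corrected more than 3 library SD below zero, starting fluorescence within 5 deviations, no agonist response on first addition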;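 further: peak minus trough fluorescence over baseline after final BAM8-22 challenge near maximal dose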
Target sequence (Q96LB2 whole entry, looked up): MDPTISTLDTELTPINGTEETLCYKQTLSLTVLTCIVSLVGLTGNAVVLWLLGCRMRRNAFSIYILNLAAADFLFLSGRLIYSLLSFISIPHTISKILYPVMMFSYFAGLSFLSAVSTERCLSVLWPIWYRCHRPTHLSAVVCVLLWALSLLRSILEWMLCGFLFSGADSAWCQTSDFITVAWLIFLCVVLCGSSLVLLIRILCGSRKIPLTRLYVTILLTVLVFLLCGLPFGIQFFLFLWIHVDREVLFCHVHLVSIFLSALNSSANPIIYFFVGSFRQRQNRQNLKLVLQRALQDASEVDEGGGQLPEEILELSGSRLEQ
RGS4 block: human RGS4 inhibition; P49798; AID 463165; B-score at 10 µM; HEK293 M3R/RGS4 inducible, Fluo-4 calcium flux; hits give high values; triggered by carbachol at its EC20; 0.45% of 310,000 active;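 active means B-score, a plate-corrected calcium signal, over three deviations above library mean, with baseline fluorescence within five deviations of library mean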;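 further: RGS4 expression induced by doxycycline in cells with stable M3 receptor; B-score is computed from the integrated fluorescence ratio over baseline after carbachol; higher B-score means a larger calcium signal and so more RGS4 inhibition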
Target sequence (P49798 whole entry, looked up): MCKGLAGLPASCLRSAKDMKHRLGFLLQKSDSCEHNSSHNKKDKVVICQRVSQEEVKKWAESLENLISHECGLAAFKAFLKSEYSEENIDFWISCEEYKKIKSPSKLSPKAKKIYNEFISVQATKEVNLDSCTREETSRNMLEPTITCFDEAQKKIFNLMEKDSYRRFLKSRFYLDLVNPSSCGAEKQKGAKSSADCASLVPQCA
MrgX1 allo act: allosterically activates human MrgX1 receptor signaling. MrgX1-HEK293, Fluo-4 calcium flux, FDSS; hits give high values. B-score at 10 µM. 0.63% of 310,000 active. Q96LB2;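 active means plate-corrected calcium response at least 3 library SD above typical, normal starting fluorescence, not activating the receptor alone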;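 further: compound read alongside a low EC10 to EC30 dose of BAM8-22 agonist; peak minus trough fluorescence over baseline measured at the second addition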
MrgX1 ag: agonists of human MrgX1 receptor; B-score at 10 µM; MrgX1-HEK293 cells, Fluo-4 calcium fluorescence, agonist mode; hits give high values; 0.44% of 310,000 active; AID 588627; Q96LB2;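 active means calcium response B-score plate-corrected fluorescence ratio at least 3 library SD, with starting fluorescence B-score inside 5 SD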
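Material: MrgX1-expressing HEK293 cells; input: 15,000 cells per well; doses: test compound given as first of three sequential additions; schedule: overnight plating before 1 h dye loading; technique: Fluo-4 NW calcium-flux fluorescence, kinetic read; evaluation: baseline-normalised fluorescence change ratio, B-scored; control set: plate-wise positive and negative controls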
MrgX1 ag reconf: confirmation of human MrgX1 receptor agonists. AID 602412. shares compounds with MrgX1 ag. activation, % at 10 µM. MrgX1-HEK293, Fluo-4 calcium fluorescence, FDSS. 78% of 600 active;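 active means calcium signal rise, corrected for plate position, at least 3 library SD high, with starting brightness within 5 such deviations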
HEK293 Ca flux: MrgX1 antagonist counter-screen hit in parental HEK293 cells. shares compounds with MrgX1 antag. Fluo-4 calcium fluorescence, FDSS. fluorescence ratio F(max-min)/F0 at 10 µM. 2% of 4,000 active. AID 624111;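 active means duplicate-averaged calcium fluorescence ratio at least three times the standard deviation of buffer wells, a nonspecific response in parental cells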
HEK293 Ca counter: activity in parental HEK293 cells without MrgX1; parental HEK293 calcium flux, Fluo-4 fluorescence ratio; hits give high values; 0.4% of 4,000 active; shares compounds with MrgX1 antag; AID 624114; fluorescence ratio F(max-min)/F0 at 10 µM;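 active means calcium fluorescence ratio, averaged over duplicates, at least 3 SD of the buffer-well ratio, meaning a nonspecific response in receptor-free cells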;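 further: untransfected parental HEK293 lacking MrgX1 used as counterscreen for MrgX1 allosteric activators; fluorescence change taken during the second addition on a kinetic imager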
HEK293 Ca cntr2: counter-screen for MrgX1 activators: effect in parental HEK293 cells; 8.7% of 4,000 active; fluorescence ratio F(max-min)/F0 at 10 µM; Fluo-4 calcium fluorescence (FDSS); hits give high values; shares compounds with MrgX1 antag; AID 624115;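 active means calcium fluorescence ratio at least three times the spread of buffer wells, meaning a non-specific response in parental cells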
An asterisk follows results filed as active.

Screening O=C(c1ccco1)N1CCN(c2nnc(-c3ccccc3)c3ccccc23)CC1 returned RGS4 act inactive, MrgX1 antag inactive, RGS4 block inactive, MrgX1 allo act inactive and MrgX1 ag inactive.
For COC(=O)C1CCN(C(=O)CC(NC(=O)C(F)(F)F)c2cccs2)CC1 (stereo not drawn) the results were RGS4 act inactive, MrgX1 antag inactive, RGS4 block inactive, MrgX1 allo act inactive and MrgX1 ag inactive.
For COc1cc(C(=O)NC(=S)NNC(=O)[C@H]2C[C@@H]2c2ccccc2)cc(OC)c1OC the results were RGS4 act inactive, MrgX1 antag inactive, RGS4 block inactive, MrgX1 allo act inactive, MrgX1 ag 96*, MrgX1 ag reconf 386%*, HEK293 Ca flux inactive, HEK293 Ca counter inactive and HEK293 Ca cntr2 76*.
Screening Oc1c(C(c2ccccn2)N2CCCCC2)cc(Cl)c2cccnc12 (stereo not drawn) returned RGS4 act inactive, MrgX1 antag inactive, RGS4 block inactive, MrgX1 allo act inactive, MrgX1 ag 32*, MrgX1 ag reconf 97%*, HEK293 Ca flux inactive, HEK293 Ca counter inactive and HEK293 Ca cntr2 inactive.
`Cc1ccc(-n2c(=O)[nH]c3c(oc4ccccc43)c2=O)cc1` gave RGS4 act inactive, MrgX1 antag inactive, RGS4 block inactive, MrgX1 allo act inactive, MrgX1 ag 78*, MrgX1 ag reconf 396%*, HEK293 Ca flux inactive, HEK293 Ca counter inactive and HEK293 Ca cntr2 118*.
Screening COc1ccc(N=C2C(=O)Nc3c(C)cccc32)cc1 returned RGS4 act inactive, MrgX1 antag inactive, RGS4 block inactive, MrgX1 allo act inactive and MrgX1 ag inactive.
`COC(=O)c1cc(C(=O)OC)n(Cc2ccc(F)cc2)n1` gave RGS4 act inactive, MrgX1 antag inactive, RGS4 block inactive, MrgX1 allo act inactive and MrgX1 ag inactive.
COc1ccc(-n2ccnc2)cc1 was read as RGS4 act inactive, MrgX1 antag inactive, RGS4 block inactive, MrgX1 allo act inactive and MrgX1 ag inactive.
Screening CCOc1ccc(NCc2nnc(SCC(=O)Nc3cc(C)on3)n2-c2ccccc2OC)cc1 returned RGS4 act inactive, MrgX1 antag inactive, RGS4 block inactive, MrgX1 allo act inactive and MrgX1 ag inactive.
Screening Cc1ccc(-c2n[nH]c(=O)c3ccccc23)cc1S(=O)(=O)NCC1CCCO1 (stereo not drawn) returned RGS4 act inactive, MrgX1 antag inactive, RGS4 block inactive, MrgX1 allo act inactive, MrgX1 ag 40*, MrgX1 ag reconf 174%*, HEK293 Ca flux inactive, HEK293 Ca counter inactive and HEK293 Ca cntr2 inactive.
Screening Cc1ccc(C(=O)C(C)OC(=O)CCN2C(=O)C3C4C=CC(C5CC45)C3C2=O)cc1 (stereo not drawn) returned RGS4 act inactive, MrgX1 antag inactive, RGS4 block inactive, MrgX1 allo act inactive and MrgX1 ag inactive.
Screening Cc1ccc(N/C(N)=N/c2nc(C)cc(N3CCCCC3)n2)c(C)c1 returned RGS4 act inactive, MrgX1 antag inactive, RGS4 block inactive, MrgX1 allo act inactive, MrgX1 ag 34*, MrgX1 ag reconf 137%*, HEK293 Ca flux inactive, HEK293 Ca counter inactive and HEK293 Ca cntr2 inactive.
For O=C1COc2ccc(C(=O)CSc3nnc(Cc4cccs4)n3-c3ccccc3)cc2N1 the results were RGS4 act inactive, MrgX1 antag inactive, RGS4 block inactive, MrgX1 allo act inactive, MrgX1 ag 27*, MrgX1 ag reconf 175%*, HEK293 Ca flux inactive, HEK293 Ca counter inactive and HEK293 Ca cntr2 inactive.
Screening Oc1cccc2ccc[n+](CC(O)Cn3c4ccccc4c4ccccc43)c12 (stereo not drawn) returned RGS4 act inactive, MrgX1 antag inactive, RGS4 block inactive, MrgX1 allo act inactive and MrgX1 ag inactive.
`Cc1cc(=O)[nH]c(SCC(=O)Nc2ccc(Br)cc2)c1C#N` gave RGS4 act inactive, MrgX1 antag inactive, RGS4 block inactive, MrgX1 allo act inactive, MrgX1 ag 72*, MrgX1 ag reconf 375%*, HEK293 Ca flux inactive, HEK293 Ca counter inactive and HEK293 Ca cntr2 84*.
COc1ccccc1-c1ccc(/C=C2\C=CC(=O)O2)o1 was read as RGS4 act inactive, MrgX1 antag inactive, RGS4 block inactive, MrgX1 allo act inactive, MrgX1 ag 91*, MrgX1 ag reconf inactive, HEK293 Ca flux 0.2*, HEK293 Ca counter inactive and HEK293 Ca cntr2 inactive.
`CC(Oc1ccccc1)C(=O)Nc1nnc(S(=O)(=O)N(C)c2ccccc2)s1` (stereo not drawn) gave RGS4 act inactive, MrgX1 antag inactive, RGS4 block inactive, MrgX1 allo act inactive, MrgX1 ag 29*, MrgX1 ag reconf 95%*, HEK293 Ca flux inactive, HEK293 Ca counter inactive and HEK293 Ca cntr2 46*.
`COc1ccccc1OCCn1c(C(C)O)nc2ccccc21` (stereo not drawn) gave RGS4 act inactive, MrgX1 antag inactive, RGS4 block inactive, MrgX1 allo act inactive and MrgX1 ag inactive.
For CN1CCCC1CCNc1ccc2sc3ccccc3c(=O)c2c1 (stereo not drawn) the results were RGS4 act inactive, MrgX1 antag inactive, RGS4 block inactive, MrgX1 allo act inactive, MrgX1 ag 50*, MrgX1 ag reconf 424%*, HEK293 Ca flux inactive, HEK293 Ca counter inactive and HEK293 Ca cntr2 118*.
`COC(=O)c1ccccc1NC(=S)NC(=O)c1ccc(C)cc1` gave RGS4 act inactive, MrgX1 antag inactive, RGS4 block inactive, MrgX1 allo act inactive, MrgX1 ag 37*, MrgX1 ag reconf inactive, HEK293 Ca flux inactive, HEK293 Ca counter inactive and HEK293 Ca cntr2 inactive.
For CN(C(=O)COC(=O)c1cccc(S(=O)(=O)N2CCCCCC2)c1)C1CCS(=O)(=O)C1 (stereo not drawn) the results were RGS4 act inactive, MrgX1 antag inactive, RGS4 block inactive, MrgX1 allo act inactive and MrgX1 ag inactive.
`CC(C)CC(=O)NC(=S)NNC(=O)c1ccc([N+](=O)[O-])cc1` gave RGS4 act inactive, MrgX1 antag inactive, RGS4 block inactive, MrgX1 allo act inactive, MrgX1 ag 81*, MrgX1 ag reconf 280%*, HEK293 Ca flux inactive, HEK293 Ca counter inactive and HEK293 Ca cntr2 72*.
Screening CCCCOc1ccc(CSC(=N)N)cc1Cl returned RGS4 act inactive, MrgX1 antag inactive, RGS4 block inactive, MrgX1 allo act inactive, MrgX1 ag 35*, MrgX1 ag reconf 164%*, HEK293 Ca flux inactive, HEK293 Ca counter inactive and HEK293 Ca cntr2 inactive.
